Measurements as given in ChEMBL document CHEMBL1149770, “Synthesis and antimicrobial studies of novel dichlorofluorophenyl containing aminotriazolothiadiazines” (2008).
≈ marks a conversion by molar mass, not a printed value.

Tests used:
Talaromyces marneffei [1] = assay: Antifungal activity against Penicillium marneffei after 48 hrs […]; type: functional
Aspergillus flavus [2] = assay: Antifungal activity against Aspergillus flavus assessed as inhibition zone diameter […] by agar dilution method; type: functional
Outline: (§1)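 Compounds in DMSO placed in punched wells on Sabouraud agar (peptone, glucose, agar, pH 5.7) lawned with saline spore suspension. Plates pre-dried 1 h at 37 °C. Controls in triplicate, incubation at 37 °C for 3-4 days, then inhibition zone diameter read in mm. Amphotericin B reference.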

[3] = test system: Trichophyton mentagrophytes; assay: Antifungal activity against Trichophyton mentagrophytes assessed as inhibition zone diameter […] by agar dilution method; type: functional; outline: as §1
Staphylococcus aureus [4] = assay: Antibacterial activity against Staphylococcus aureus ATCC 25923 after 24 hrs by broth dilution technique; type: functional; conditions: ATCC 25923, 24 h
Outline: (§2)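 MIC by broth dilution in nutrient broth with logarithmic serial twofold dilutions of compound. Inoculum approx. 5×10^5 c.f.u actively dividing bacteria. Incubated 24 h at 37 °C, growth monitored visually and spectrophotometrically. MIC taken as the lowest concentration (highest dilution) arresting growth. Ciprofloxacin reference.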

[5] = test system: Trichophyton mentagrophytes; assay: Antifungal activity against Trichophyton mentagrophytes after 48 hrs […]; type: functional
Escherichia coli = assay: Antibacterial activity against Escherichia coli ATCC 25922 after 24 hrs by broth dilution technique; type: functional; conditions: ATCC 25922, 24 h; outline: as §2
Pseudomonas aeruginosa [6] = assay: Antibacterial activity against Pseudomonas aeruginosa ATCC 27853 assessed as inhibition zone diameter after 24 hrs […]; type: functional
Outline: (§3)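 Disc diffusion on nutrient agar. Inoculum 1-2 × 10^7 c.f.u/ml (0.5 McFarland) spread over the plate surface. Sterile 6.25 mm filter-paper discs soaked in a known concentration of compound. Solvent and growth controls included. Plates incubated inverted 24 h at 37 °C, then inhibition zone diameter measured in mm. Ciprofloxacin reference.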

Streptococcus pyogenes [7] = assay: Antibacterial activity against Streptococcus pyogenes after 24 hrs by broth dilution technique; type: functional; outline: as §2
Streptococcus pyogenes [8] = assay: Antibacterial activity against Streptococcus pyogenes assessed as inhibition zone diameter after 24 hrs by disc diffusion method
Talaromyces marneffei [9] = assay: Antifungal activity against Penicillium marneffei assessed as inhibition zone diameter […] by agar dilution method; type: functional; outline: as §1
Aspergillus fumigatus [10] = assay: Antifungal activity against Aspergillus fumigatus assessed as inhibition zone diameter […] by agar dilution method; type: functional; outline: as §1
Aspergillus flavus [11] = assay: Antifungal activity against Aspergillus flavus after 48 hrs […]; type: functional
Klebsiella pneumoniae [12] = assay: Antibacterial activity against Klebsiella pneumoniae assessed as inhibition zone diameter after 24 hrs […]; type: functional; outline: as §3
Staphylococcus aureus [13] = assay: Antibacterial activity against Staphylococcus aureus ATCC 25923 assessed as inhibition zone diameter after 24 hrs […]; type: functional; outline: as §3
Candida albicans [14] = assay: Antifungal activity against Candida albicans after 48 hrs […]; type: functional
Klebsiella pneumoniae [15] = assay: Antibacterial activity against Klebsiella pneumoniae after 24 hrs by broth dilution technique; type: functional; outline: as §2
Pseudomonas aeruginosa [16] = assay: Antibacterial activity against Pseudomonas aeruginosa ATCC 27853 after 24 hrs by broth dilution technique; type: functional; conditions: ATCC 27853, 24 h; outline: as §2
Candida albicans [17] = assay: Antifungal activity against Candida albicans assessed as inhibition zone diameter […] by agar dilution method; type: functional; outline: as §1
Aspergillus fumigatus [18] = assay: Antifungal activity against Aspergillus fumigatus after 48 hrs […]; type: functional

Compound	MIC (Talaromyces marneffei [1]) [µg/mL]	inhibition zone (IZ) (Aspergillus flavus [2]) [mm]	inhibition zone (IZ) [3] [mm]	MIC (Staphylococcus aureus [4]) [µg/mL]	MIC [5] [µg/mL]	MIC (Escherichia coli) [µg/mL]	inhibition zone (IZ) (Pseudomonas aeruginosa [6]) [mm]	MIC (Streptococcus pyogenes [7]) [µg/mL]	inhibition zone (IZ) (Streptococcus pyogenes [8]) [mm]	inhibition zone (IZ) (Talaromyces marneffei [9]) [mm]	inhibition zone (IZ) (Aspergillus fumigatus [10]) [mm]	MIC (Aspergillus flavus [11]) [µg/mL]	inhibition zone (IZ) (Klebsiella pneumoniae [12]) [mm]	inhibition zone (IZ) (Staphylococcus aureus [13]) [mm]	MIC (Candida albicans [14]) [µg/mL]	MIC (Klebsiella pneumoniae [15]) [µg/mL]	MIC (Pseudomonas aeruginosa [16]) [µg/mL]	inhibition zone (IZ) (Candida albicans [17]) [mm]	MIC (Aspergillus fumigatus [18]) [µg/mL]
Fc1cc(-c2nnc3n2N=C(Nc2cc(Cl)c(Cl)cc2Cl)CS3)c(Cl)cc1Cl	6.25 (≈ 12.6 µM)	23	18	6.25 (≈ 12.6 µM)	6.25 (≈ 12.6 µM)	6.25 (≈ 12.6 µM)	32	6.25 (≈ 12.6 µM)	23	24	19	6.25 (≈ 12.6 µM)	20	24	6.25 (≈ 12.6 µM)	6.25 (≈ 12.6 µM)	6.25 (≈ 12.6 µM)	20	6.25 (≈ 12.6 µM)
Nn1c(SCC(=O)Nc2ccccc2C(F)(F)F)nnc1-c1cc(F)c(Cl)cc1Cl	6.25 (≈ 13 µM)	21	18	6.25 (≈ 13 µM)	6.25 (≈ 13 µM)	6.25 (≈ 13 µM)	29	6.25 (≈ 13 µM)	22	22	19	6.25 (≈ 13 µM)	20	25	6.25 (≈ 13 µM)	6.25 (≈ 13 µM)	6.25 (≈ 13 µM)	19	6.25 (≈ 13 µM)
Fc1cc(-c2nnc3n2N=C(Nc2ccccc2C(F)(F)F)CS3)c(Cl)cc1Cl	6.25 (≈ 13.5 µM)	21	17	6.25 (≈ 13.5 µM)	6.25 (≈ 13.5 µM)	6.25 (≈ 13.5 µM)	30	6.25 (≈ 13.5 µM)	23	21	21	6.25 (≈ 13.5 µM)	21	22	6.25 (≈ 13.5 µM)	6.25 (≈ 13.5 µM)	6.25 (≈ 13.5 µM)	18	6.25 (≈ 13.5 µM)
Nn1c(SCC(=O)Nc2ccc(F)c(Cl)c2)nnc1-c1cc(F)c(Cl)cc1Cl	6.25 (≈ 13.4 µM)	8	11	6.25 (≈ 13.4 µM)	12.5 (≈ 26.9 µM)	6.25 (≈ 13.4 µM)	31	6.25 (≈ 13.4 µM)	23	20	16	25 (≈ 53.8 µM)	20	24	12.5 (≈ 26.9 µM)	6.25 (≈ 13.4 µM)	6.25 (≈ 13.4 µM)	15	12.5 (≈ 26.9 µM)
CCOc1ccc(NC2=Nn3c(nnc3-c3cc(F)c(Cl)cc3Cl)SC2)cc1	12.5 (≈ 28.5 µM)	10	–	6.25 (≈ 14.3 µM)	> 100	> 100	15	–	–	17	15	25 (≈ 57 µM)	12	20	12.5 (≈ 28.5 µM)	12.5 (≈ 28.5 µM)	25 (≈ 57 µM)	12	12.5 (≈ 28.5 µM)
Cc1ccc(NC(=O)CSc2nnc(-c3cc(F)c(Cl)cc3Cl)n2N)c(C)c1	25 (≈ 56.8 µM)	10	12	6.25 (≈ 14.2 µM)	6.25 (≈ 14.2 µM)	6.25 (≈ 14.2 µM)	30	6.25 (≈ 14.2 µM)	18	9	8	25 (≈ 56.8 µM)	10	17	12.5 (≈ 28.4 µM)	25 (≈ 56.8 µM)	6.25 (≈ 14.2 µM)	14	25 (≈ 56.8 µM)
Fc1cc(-c2nnc3n2N=C(Nc2ccc(Cl)cc2)CS3)c(Cl)cc1Cl	12.5 (≈ 29.2 µM)	20	11	6.25 (≈ 14.6 µM)	12.5 (≈ 29.2 µM)	6.25 (≈ 14.6 µM)	32	6.25 (≈ 14.6 µM)	25	15	18	6.25 (≈ 14.6 µM)	20	24	6.25 (≈ 14.6 µM)	6.25 (≈ 14.6 µM)	6.25 (≈ 14.6 µM)	16	6.25 (≈ 14.6 µM)
